# According to the M2OR odorant receptor database:
# Key:
# Settings in all cases: stereoisomer not certain
# OR2L13 (Homo sapiens) = target: T1, OR2L13 (Homo sapiens) (UniProt Q8N349)
# T1 sequence (whole entry): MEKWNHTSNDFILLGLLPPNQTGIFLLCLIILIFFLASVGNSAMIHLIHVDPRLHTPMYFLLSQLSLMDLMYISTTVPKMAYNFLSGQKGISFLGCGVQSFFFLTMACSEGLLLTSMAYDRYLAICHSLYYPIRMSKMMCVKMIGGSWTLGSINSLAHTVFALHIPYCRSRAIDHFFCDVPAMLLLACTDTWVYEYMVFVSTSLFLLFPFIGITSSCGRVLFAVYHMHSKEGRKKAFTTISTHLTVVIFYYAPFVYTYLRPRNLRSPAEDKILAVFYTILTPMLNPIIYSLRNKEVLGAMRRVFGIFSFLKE
# Procedure, shortened: (§1)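 Transient luciferase assays in mammalian cell lines were common, though methods varied by source. The values come from published papers and their supplementary material, with extra details from the original authors when needed. Responsive refers to a measured signal the original authors judged statistically different from baseline, and non-responsive (inactive) to the remainder.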
# OR2L2 (Homo sapiens) = target: T2, OR2L2 (Homo sapiens) (UniProt Q8NH16)
# T2 sequence (whole entry): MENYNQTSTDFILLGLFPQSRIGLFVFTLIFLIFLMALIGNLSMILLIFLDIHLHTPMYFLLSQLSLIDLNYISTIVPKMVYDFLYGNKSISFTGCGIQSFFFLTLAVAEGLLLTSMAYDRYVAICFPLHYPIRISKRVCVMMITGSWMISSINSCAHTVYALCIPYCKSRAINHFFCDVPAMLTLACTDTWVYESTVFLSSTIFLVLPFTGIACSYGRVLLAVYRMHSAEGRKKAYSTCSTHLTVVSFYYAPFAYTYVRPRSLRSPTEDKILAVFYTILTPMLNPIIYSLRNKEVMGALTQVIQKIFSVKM
# Procedure, shortened: as §1
# OR2L3 (Homo sapiens) = target: T3, OR2L3 (Homo sapiens) (UniProt Q8NG85)
# T3 sequence (whole entry): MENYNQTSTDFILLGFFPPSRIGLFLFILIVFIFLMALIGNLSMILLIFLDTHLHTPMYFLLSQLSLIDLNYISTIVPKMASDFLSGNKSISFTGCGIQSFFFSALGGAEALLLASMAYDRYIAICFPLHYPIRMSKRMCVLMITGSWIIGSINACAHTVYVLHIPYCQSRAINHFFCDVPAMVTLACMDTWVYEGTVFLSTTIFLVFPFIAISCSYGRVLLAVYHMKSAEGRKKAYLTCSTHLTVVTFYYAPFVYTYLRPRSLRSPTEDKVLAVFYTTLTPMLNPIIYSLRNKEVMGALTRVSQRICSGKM
# Procedure, shortened: as §1
# OR2L5 (Homo sapiens) = target: T4, OR2L5 (Homo sapiens) (UniProt Q8NG80)
# T4 sequence (whole entry): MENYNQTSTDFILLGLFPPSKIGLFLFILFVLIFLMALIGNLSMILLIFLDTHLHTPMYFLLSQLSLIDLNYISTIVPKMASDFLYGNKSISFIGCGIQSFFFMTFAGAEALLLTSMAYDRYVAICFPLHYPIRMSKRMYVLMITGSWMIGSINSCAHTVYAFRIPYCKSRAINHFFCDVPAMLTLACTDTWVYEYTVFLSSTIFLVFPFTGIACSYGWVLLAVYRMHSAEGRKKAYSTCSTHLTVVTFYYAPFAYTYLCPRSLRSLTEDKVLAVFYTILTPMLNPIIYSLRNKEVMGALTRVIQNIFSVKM
# Procedure, shortened: as §1
# OR2L8 (Homo sapiens) = target: T5, OR2L8 (Homo sapiens) (UniProt Q8NGY9)
# T5 sequence (whole entry): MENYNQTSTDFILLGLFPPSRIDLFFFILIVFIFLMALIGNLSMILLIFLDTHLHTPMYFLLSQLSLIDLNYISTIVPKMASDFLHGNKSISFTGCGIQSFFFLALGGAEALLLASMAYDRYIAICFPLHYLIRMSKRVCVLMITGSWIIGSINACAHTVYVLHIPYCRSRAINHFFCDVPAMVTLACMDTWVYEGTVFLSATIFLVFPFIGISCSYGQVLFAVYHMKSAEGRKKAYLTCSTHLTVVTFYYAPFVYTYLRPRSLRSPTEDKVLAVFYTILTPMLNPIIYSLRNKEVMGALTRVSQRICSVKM
# Procedure, shortened: as §1
# OR2M2 (Homo sapiens) = target: T6, OR2M2 (Homo sapiens) (UniProt Q96R28)
# T6 sequence (whole entry): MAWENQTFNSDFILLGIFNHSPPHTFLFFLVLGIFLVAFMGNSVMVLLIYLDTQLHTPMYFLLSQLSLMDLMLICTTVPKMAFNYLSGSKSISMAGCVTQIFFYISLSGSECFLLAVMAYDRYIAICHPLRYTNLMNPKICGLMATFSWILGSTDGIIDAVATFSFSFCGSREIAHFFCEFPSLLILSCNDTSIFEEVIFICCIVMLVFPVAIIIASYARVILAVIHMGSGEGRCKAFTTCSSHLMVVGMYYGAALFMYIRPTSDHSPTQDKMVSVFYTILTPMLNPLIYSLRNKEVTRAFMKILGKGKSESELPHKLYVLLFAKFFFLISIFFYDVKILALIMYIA
# Procedure, shortened: as §1
# OR2M3 (Homo sapiens) = target: T7, OR2M3 (Homo sapiens) (UniProt Q8NG83)
# T7 sequence (whole entry): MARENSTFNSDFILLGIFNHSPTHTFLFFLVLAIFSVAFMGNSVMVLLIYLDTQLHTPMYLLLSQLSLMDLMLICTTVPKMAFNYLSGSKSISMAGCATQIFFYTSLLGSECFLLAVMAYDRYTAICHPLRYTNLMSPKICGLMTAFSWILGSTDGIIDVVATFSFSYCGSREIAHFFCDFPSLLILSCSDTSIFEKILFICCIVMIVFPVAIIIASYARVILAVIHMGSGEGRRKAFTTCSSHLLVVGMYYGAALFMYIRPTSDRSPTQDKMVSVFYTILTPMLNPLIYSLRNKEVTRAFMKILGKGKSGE
# Procedure, shortened: as §1
# 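Further: active if original authors judged signal statistically different from baseline.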
structure (smiles),measurement,setting,value
CC(CO)CS (stereo unspecified),odorant receptor agonist call,OR2L13 (Homo sapiens),inactive
same,odorant receptor agonist call,OR2L2 (Homo sapiens),inactive
same,odorant receptor agonist call,OR2L3 (Homo sapiens),inactive
same,odorant receptor agonist call,OR2L5 (Homo sapiens),inactive
same,odorant receptor agonist call,OR2L8 (Homo sapiens),inactive
same,odorant receptor agonist call,OR2M2 (Homo sapiens),inactive
same,odorant receptor agonist call,OR2M3 (Homo sapiens),inactive
O=C(O)CCc1ccccc1,odorant receptor agonist call,OR2M3 (Homo sapiens),inactive
CC=CC(=O)C1=C(C)CCCC1(C)C,odorant receptor agonist call,OR2M3 (Homo sapiens),inactive
CCCCCCCCCC(=O)OCC,odorant receptor agonist call,OR2L13 (Homo sapiens),inactive
same,odorant receptor agonist call,OR2M3 (Homo sapiens),inactive
COC(=O)C=Cc1ccccc1,odorant receptor agonist call,OR2M3 (Homo sapiens),inactive
CCOC(C)=O,odorant receptor agonist call,OR2M3 (Homo sapiens),inactive
CCCCC(CC)CCC(=O)O (stereo unspecified),odorant receptor agonist call,OR2M3 (Homo sapiens),inactive
CC1=NC(C)C(C)S1 (stereo unspecified),odorant receptor agonist call,OR2L13 (Homo sapiens),inactive
same,odorant receptor agonist call,OR2L2 (Homo sapiens),inactive
same,odorant receptor agonist call,OR2L3 (Homo sapiens),inactive
same,odorant receptor agonist call,OR2L5 (Homo sapiens),inactive
same,odorant receptor agonist call,OR2L8 (Homo sapiens),inactive
same,odorant receptor agonist call,OR2M2 (Homo sapiens),inactive
same,odorant receptor agonist call,OR2M3 (Homo sapiens),inactive
CCCCCCCC(=O)OCC,odorant receptor agonist call,OR2L13 (Homo sapiens),inactive
same,odorant receptor agonist call,OR2M3 (Homo sapiens),inactive
CCC(C)CO (stereo unspecified),odorant receptor agonist call,OR2L13 (Homo sapiens),inactive
same,odorant receptor agonist call,OR2M3 (Homo sapiens),inactive
CCCCC(S)C(C)CO (stereo unspecified),odorant receptor agonist call,OR2L13 (Homo sapiens),inactive
same,odorant receptor agonist call,OR2L2 (Homo sapiens),inactive
same,odorant receptor agonist call,OR2L3 (Homo sapiens),inactive
same,odorant receptor agonist call,OR2L5 (Homo sapiens),inactive
same,odorant receptor agonist call,OR2L8 (Homo sapiens),inactive
same,odorant receptor agonist call,OR2M2 (Homo sapiens),inactive
same,odorant receptor agonist call,OR2M3 (Homo sapiens),inactive
O=c1ccc2ccccc2o1,odorant receptor agonist call,OR2L13 (Homo sapiens),inactive
same,odorant receptor agonist call,OR2M3 (Homo sapiens),inactive
CCCCCCCCCO,odorant receptor agonist call,OR2M3 (Homo sapiens),inactive
Cc1cnc(C)c(C)n1,odorant receptor agonist call,OR2L13 (Homo sapiens),inactive
same,odorant receptor agonist call,OR2L2 (Homo sapiens),inactive
same,odorant receptor agonist call,OR2L3 (Homo sapiens),inactive
same,odorant receptor agonist call,OR2L5 (Homo sapiens),inactive
same,odorant receptor agonist call,OR2L8 (Homo sapiens),inactive
same,odorant receptor agonist call,OR2M2 (Homo sapiens),inactive
same,odorant receptor agonist call,OR2M3 (Homo sapiens),inactive
C=C1CCC2CC1C2(C)C (stereo unspecified),odorant receptor agonist call,OR2L13 (Homo sapiens),inactive
same,odorant receptor agonist call,OR2M3 (Homo sapiens),inactive
CCC(C)C(=O)OC (stereo unspecified),odorant receptor agonist call,OR2M3 (Homo sapiens),inactive
CC(=O)O,odorant receptor agonist call,OR2L13 (Homo sapiens),inactive
same,odorant receptor agonist call,OR2M3 (Homo sapiens),inactive
COc1ccc2ccc(=O)oc2c1,odorant receptor agonist call,OR2M3 (Homo sapiens),inactive
CC=Cc1ccc(OC)cc1,odorant receptor agonist call,OR2M3 (Homo sapiens),inactive
CCC(=O)O,odorant receptor agonist call,OR2L13 (Homo sapiens),inactive
same,odorant receptor agonist call,OR2M3 (Homo sapiens),inactive
CCCCCCO,odorant receptor agonist call,OR2M3 (Homo sapiens),inactive
CCCCC(=O)OCC,odorant receptor agonist call,OR2M3 (Homo sapiens),inactive
CC=O,odorant receptor agonist call,OR2M3 (Homo sapiens),inactive
CCOC(=O)CCC(C)C,odorant receptor agonist call,OR2M3 (Homo sapiens),inactive
CCCSSSC,odorant receptor agonist call,OR2M3 (Homo sapiens),inactive
CCCCCCC=CC=O,odorant receptor agonist call,OR2M3 (Homo sapiens),inactive
CC(=O)c1c(C)c([N+](=O)[O-])c(C(C)(C)C)c([N+](=O)[O-])c1C,odorant receptor agonist call,OR2L13 (Homo sapiens),inactive
same,odorant receptor agonist call,OR2L3 (Homo sapiens),inactive
same,odorant receptor agonist call,OR2L5 (Homo sapiens),inactive
same,odorant receptor agonist call,OR2L8 (Homo sapiens),inactive
same,odorant receptor agonist call,OR2M2 (Homo sapiens),inactive
same,odorant receptor agonist call,OR2M3 (Homo sapiens),inactive
CC(C)=CCCC(C)=CCO,odorant receptor agonist call,OR2L13 (Homo sapiens),inactive
same,odorant receptor agonist call,OR2M3 (Homo sapiens),inactive
CCOC(=O)C=Cc1ccccc1,odorant receptor agonist call,OR2M3 (Homo sapiens),inactive
CCCCCCCCCC(=O)[O-].[H+],odorant receptor agonist call,OR2M3 (Homo sapiens),inactive
CCCC1CCCC(=O)O1 (stereo unspecified),odorant receptor agonist call,OR2M3 (Homo sapiens),inactive
CCOC(C)OCC,odorant receptor agonist call,OR2M3 (Homo sapiens),inactive
CCCc1ccc(O)c(OC)c1,odorant receptor agonist call,OR2M3 (Homo sapiens),inactive
CCCCC1CCC(=O)O1 (stereo unspecified),odorant receptor agonist call,OR2M3 (Homo sapiens),inactive
CCCCCC(C)O (stereo unspecified),odorant receptor agonist call,OR2M3 (Homo sapiens),inactive
CCCCC=CC=O,odorant receptor agonist call,OR2M3 (Homo sapiens),inactive
CC(C)CCCCCCCCCCC=O,odorant receptor agonist call,OR2M3 (Homo sapiens),inactive
CCC(C)c1nccnc1OC (stereo unspecified),odorant receptor agonist call,OR2M3 (Homo sapiens),inactive
CC(=O)c1cnccn1,odorant receptor agonist call,OR2M3 (Homo sapiens),inactive
CCOC(=O)C(C)C,odorant receptor agonist call,OR2M3 (Homo sapiens),inactive
COc1ccc(C)cc1O,odorant receptor agonist call,OR2M3 (Homo sapiens),inactive
CCCC(=O)C(C)CC (stereo unspecified),odorant receptor agonist call,OR2M3 (Homo sapiens),inactive
OCCc1ccccc1,odorant receptor agonist call,OR2M3 (Homo sapiens),inactive
CCCCCCC1CCC(=O)O1 (stereo unspecified),odorant receptor agonist call,OR2M3 (Homo sapiens),inactive
CCC=CCCC=CC=O,odorant receptor agonist call,OR2M3 (Homo sapiens),inactive
CC1=CCC(C(C)C)C=C1 (stereo unspecified),odorant receptor agonist call,OR2M3 (Homo sapiens),inactive
CCC=CCCC=O,odorant receptor agonist call,OR2M3 (Homo sapiens),inactive
CC(=O)C1=NCCS1,odorant receptor agonist call,OR2M3 (Homo sapiens),inactive
CCCCCC=O,odorant receptor agonist call,OR2M3 (Homo sapiens),inactive
COc1cccc(OC)c1O,odorant receptor agonist call,OR2M3 (Homo sapiens),inactive
CCCC(S)C(C)CO (stereo unspecified),odorant receptor agonist call,OR2M3 (Homo sapiens),active
CC(=O)OCCC(C)C,odorant receptor agonist call,OR2M3 (Homo sapiens),inactive
CCCCCCCCC=CC=O,odorant receptor agonist call,OR2M3 (Homo sapiens),inactive
Cc1c[nH]c2ccccc12,odorant receptor agonist call,OR2M3 (Homo sapiens),inactive
CCCCCC=CCCC=O,odorant receptor agonist call,OR2M3 (Homo sapiens),inactive
COc1nccnc1CC(C)C,odorant receptor agonist call,OR2M3 (Homo sapiens),inactive
CCCC(=O)OC,odorant receptor agonist call,OR2M3 (Homo sapiens),inactive
CCC=CCCC=CCO,odorant receptor agonist call,OR2M3 (Homo sapiens),inactive
OCC=Cc1ccccc1,odorant receptor agonist call,OR2M3 (Homo sapiens),inactive
CCC(C)COC(C)=O (stereo unspecified),odorant receptor agonist call,OR2M3 (Homo sapiens),inactive
CCc1ncc(C)nc1CC,odorant receptor agonist call,OR2M3 (Homo sapiens),inactive
CCCC(S)CCO (stereo unspecified),odorant receptor agonist call,OR2M3 (Homo sapiens),inactive
CCCCCCCC(C)=O,odorant receptor agonist call,OR2M3 (Homo sapiens),inactive
CC(C)(S)CCOC=O,odorant receptor agonist call,OR2M3 (Homo sapiens),inactive
CCOC(=O)c1ccccc1,odorant receptor agonist call,OR2M3 (Homo sapiens),inactive
C=C1CCC2(C(C)C)CC12 (stereo unspecified),odorant receptor agonist call,OR2M3 (Homo sapiens),inactive
CCOC(=O)CCSC,odorant receptor agonist call,OR2M3 (Homo sapiens),inactive
CCCCCC=CC=CC=O,odorant receptor agonist call,OR2M3 (Homo sapiens),inactive
CCCCC1OC(=O)CC1C (stereo unspecified),odorant receptor agonist call,OR2M3 (Homo sapiens),inactive
CC=CC(=O)C1=C(C)C=CCC1(C)C,odorant receptor agonist call,OR2M3 (Homo sapiens),inactive
C=CCSC,odorant receptor agonist call,OR2M3 (Homo sapiens),inactive
CCCSSCCC,odorant receptor agonist call,OR2M3 (Homo sapiens),inactive
CCC=CCCOC(C)=O,odorant receptor agonist call,OR2M3 (Homo sapiens),inactive
CC(=O)C(C)O (stereo unspecified),odorant receptor agonist call,OR2M3 (Homo sapiens),inactive
